Most compounds without a hit are left out; they make up all but 2.3% or so of the library.
Myeloid diff 2 – induction of myeloid progenitor differentiation, primary screen, cell-based, flow cytometry, MLPCN library; 1% of 360,000 active; AID 624256, 2012; ER-HoxA9 myeloid progenitors, lysozyme-GFP differentiation; calls only at 10 µM;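 active = normalized GFP-positive differentiation at or above the plate's own cutoff, the solvent-only control mean plus 3 SD; inconclusive = no clear call, values can overlap the other calls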;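 also: cells exposed to compound for four days before flow analysis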
HNF4A DNA FP – change in binding of human HNF4A to DNA, primary screen, biochemical, fluorescence polarization, FITC-DNA; 1 h; AID 1224865, 2016; activity change, % at 10 µM; 0.3% of 360,000 active; Hepatocyte nuclear factor 4-alpha (Homo sapiens), P41235; in the data active = activity change above about 30%, passing the limit was not always enough
CSN deneddyl inh – inhibitors of CSN-mediated cullin deneddylation, primary screen, biochemical, fluorescence polarization, uHTS; inhibition, % at 12.5 µM; Purified CSN, SCF-Nedd8-OG deneddylation; 0.38% of 360,000 active; AID 651999, 2013; COP9 signalosome complex subunit 5 (Homo sapiens), Q92905;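 active = pattern-corrected inhibition above about 35%, with an unprinted fluorescence ratio check between 0.5 and 1.5, limit read from the data, passing the limit was not always enough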;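 also: 0% = enzyme with substrate and 100% = substrate without enzyme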
Target sequence (Q92905 whole entry, looked up, one chain of several): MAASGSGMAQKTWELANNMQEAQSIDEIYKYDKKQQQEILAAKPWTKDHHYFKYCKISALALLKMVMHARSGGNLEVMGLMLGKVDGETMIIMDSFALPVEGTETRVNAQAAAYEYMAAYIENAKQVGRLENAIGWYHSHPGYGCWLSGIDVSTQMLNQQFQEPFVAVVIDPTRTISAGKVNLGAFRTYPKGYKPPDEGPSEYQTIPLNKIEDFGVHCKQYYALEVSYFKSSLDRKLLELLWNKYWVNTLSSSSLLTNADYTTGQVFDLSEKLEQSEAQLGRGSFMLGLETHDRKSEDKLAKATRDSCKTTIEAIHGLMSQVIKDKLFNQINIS
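test system = HEK293T-derived human Csn5 enzyme | amount = 0.24 nM Csn5 enzyme, final concentration | medium = Tris/NaCl/DTT buffer, pH 7.5 | schedule = 90 min reaction at room temperature | signal = FP | evaluation = inhibition of Csn5 cleavage, % | compound dosing = single dose of 12.5 µM compound with 0.25% DMSO | probe or stimulus = 10 nM SCFSkp2-Nedd8OG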
Rpn11 inh – Rpn11 (PSMD14) deubiquitinase inhibitors, primary screen, biochemical, fluorescence polarization, uHTS | human 26S proteasome, Ub4-pepOG fluorescence polarization; 20S core pre-blocked with epoxomicin | 26S proteasome non-ATPase regulatory subunit 14 (Homo sapiens), O00487 | inhibition, % at 20 µM | 0.59% of 360,000 active | AID 588493, 2011;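 active = inhibition at 20 µM, scaled to each plate's controls, above about 33%, limit read from the data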
Target sequence (O00487 whole entry, looked up): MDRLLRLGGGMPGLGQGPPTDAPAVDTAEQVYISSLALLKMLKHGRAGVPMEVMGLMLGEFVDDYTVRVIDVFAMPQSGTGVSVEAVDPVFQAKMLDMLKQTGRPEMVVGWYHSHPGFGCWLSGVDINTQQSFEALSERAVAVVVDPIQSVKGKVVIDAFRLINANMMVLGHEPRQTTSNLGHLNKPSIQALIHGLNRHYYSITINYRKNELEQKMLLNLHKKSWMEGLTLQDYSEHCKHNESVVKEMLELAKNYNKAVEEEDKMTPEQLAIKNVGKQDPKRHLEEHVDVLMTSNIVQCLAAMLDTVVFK
TPT1 inh – Candida albicans TPT1 enzyme inhibitors, primary screen, biochemical, fluorescence polarization. 0.81% of 300,000 active. recombinant caTPT1, FP RNA substrate dephosphorylation. inhibition, % at 5 µM;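 active = inhibition above the mean of all tested compounds plus 3 SD, set per screening campaign, cut at about 24% in these data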;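 also: plate controls were DMSO alone for no effect and ferristatin control at 100 nM for full effect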
TPT1 inh confirm – Candida albicans TPT1 inhibitors, confirmation, biochemical, fluorescence polarization, triplicate; shares compounds with TPT1 inh; recombinant caTPT1, RNase T1 coupled; inhibition, % at 5 µM; 74% of 2,400 active; AID 2149, 2009;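 active = inhibition above the primary screen limit, the mean inhibition of all tested compounds plus 3 SD, cut at about 25% in these data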
RNase T1 inh – RNase T1 inhibitors, counter-screen for TPT1 inhibitor project, biochemical, fluorescence polarization; 83% of 2,400 active; AID 2153, 2009; RNase T1 cleavage, 1536-well; shares compounds with TPT1 inh; inhibition, % at 5 µM;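 active = inhibition above the solvent-only control well mean plus 3 SD, limit set per screening run, cut at about 23% in these data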;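 also: plate controls were DMSO wells with enzyme for no effect and wells without RNase T1 for full effect; inhibitors block cleavage so intact labeled substrate keeps polarization high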
* hit, by the source's call; i = inactive; ? = inconclusive; · = no result shown; + = active, no number.

SMILES	Myeloid diff 2	HNF4A DNA FP	CSN deneddyl inh	Rpn11 inh	TPT1 inh	TPT1 inh confirm	RNase T1 inh
O=C1C2N=NN(CC(=O)N3N=C(c4ccccc4)CC3c3ccc([N+](=O)[O-])cc3)C2C(=O)N1c1ccccc1 (stereo unspecified)	·	·	·	·	-9.4	·	·
Cc1ccc2c(CN3CCCCC3)cc(=O)oc2c1C	i	2.7	0.8	-8.2	-5.3	·	·
CCC(C)Nc1nc(-c2c[nH]c3ccccc23)cs1 (stereo unspecified)	·	16.7	3.2	34.4	24.8*	22.8	32.9*
CCOc1cc(/C=C2/SC(=S)N(CC3CCCO3)C2=O)ccc1O (stereo unspecified)	i	42.0*	11.5	·	30.2*	35.4*	47.1*
Cc1cc(N2C(=O)C(O)=C(C(=O)c3cc4ccccc4o3)C2c2cccc(Br)c2)no1 (stereo unspecified)	i	0.3	7.0	16.0	30.6*	12.6	25.3*
CCCCC(CC)CO (stereo unspecified)	i	-0.4	-1.6	1.2	·	·	·
Cc1cc(SCC(=O)NCC2CCCO2)nc2ccccc12 (stereo unspecified)	i	15.6	21.5	·	29.9*	55.2*	67.4*
CC(c1ccco1)N(C(=O)c1cccc(Br)c1)c1ccccn1 (stereo unspecified)	i	4.1	-1.7	-0.9	-3.1	·	·
COc1ccc(CN=Cc2[nH]c3ccc(Br)c(Cl)c3c2O)cc1	i	64.3	11.0	·	87.5*	135.8*	131.2*
CC12CCC(C(=O)N(CC(O)CN3CCCCC3)C1=O)C2(C)C (stereo unspecified)	·	2.4	1.6	2.4	2.1	·	·
COc1ccccc1-c1cc2c(c3c1ccn3C)C1CCC2C1 (stereo unspecified)	i	1.6	3.5	-0.6	·	·	·
O=S(=O)(NCC1COc2ccccc2O1)c1ccc2ccccc2c1 (stereo unspecified)	i	0.6	-7.4	-1.6	5.0	·	·
O=C(NC1CCCC1)C(c1ccc(F)cc1)N1CCC(O)(c2ccc(Cl)cc2)CC1 (stereo unspecified)	i	1.2	-2.5	·	·	·	·
CCN(CC)c1ccc(C=Nc2cccc(S(=O)(=O)N3CCOCC3)c2)c(O)c1	i	3.7	-4.7	1.4	·	·	·
COc1ccc(C(N)c2csc(Nc3ccc(S(C)(=O)=O)cc3)n2)cc1 (stereo unspecified)	i	-0.4	6.5	0.4	·	·	·
CCOC(=O)CC1Sc2ccccc2NC1=O (stereo unspecified)	i	-1.2	2.8	-3.1	-4.0	·	·
CC1=C(C#N)C(=O)N(C2CCS(=O)(=O)C2)C(=O)/C1=C\c1ccco1 (stereo unspecified)	·	·	·	·	74.1*	85.4*	10.5
CC(C)C(=O)NC(=S)/C=C1/N(C)c2ccccc2C1(C)C	+	69.2*	48.0*	·	28.0*	16.9	23.9*
CC(C)c1ccccc1NC(=O)COC(=O)CCN1C(=O)/C(=C\C=C\c2ccccc2)SC1=S	i	9.6	30.7	·	16.7	·	·
CCc1ccc(/C=C2\Oc3c(ccc(O)c3CN3CCN(C)CC3)C2=O)cc1	i	11.3	4.0	16.6	26.0*	27.5*	37.6*
CN(C)c1ccc(/C=C(/NC(=O)c2ccccc2Cl)C(=O)NCCN2CCOCC2)cc1	i	4.7	4.6	22.0	47.5*	120.3*	128.5*
O=C(Cn1c(Cc2ccccc2)nc2ccccc21)NCc1ccc2c(c1)OCO2	i	0.6	-0.6	-13.6	61.0*	10.3	16.3
CC(C)c1ccc(C2C3CSCC=C3C(C#N)=C(N)C2(C#N)C#N)cc1 (stereo unspecified)	·	·	·	·	36.0*	37.6*	48.0*
O=C(Oc1coc(CSc2ncccn2)cc1=O)c1ccccc1[N+](=O)[O-]	i	-3.6	0.5	-4.5	46.3*	6.3	9.8
CCN(CC)c1ccc(/C=N/OCC(=O)Nc2cccc(C)c2)cc1	i	30.3	18.6	·	33.9*	43.4*	56.1*
SMILES	Myeloid diff 2	HNF4A DNA FP	CSN deneddyl inh	Rpn11 inh	TPT1 inh	TPT1 inh confirm	RNase T1 inh
COC(=O)C(=O)C/C(=N/Nc1ncnc2ccccc12)c1ccc(Cl)cc1	+	3.8	4.2	16.3	58.5*	12.6	18.3
O=C(O)C(=O)/C(=C\c1cccc2ccccc12)c1ccc2ccccc2n1	i	19.9	20.0	·	49.0*	89.1*	102.3*
CCN(CC)c1ccc(/C=N/N2C(=O)c3ccccc3C2=O)c(O)c1	i	1.1	2.4	4.2	45.4*	9.9	12.4
CCOc1ccc(C2C(C#N)=C(N)SC(N)=C2C#N)cc1OCC	+	138.5	124.3	·	126.0*	132.0*	127.7*
C=CCc1ccc(OCC(O)CN2CCN(c3ccccc3)CC2)c(OC)c1 (stereo unspecified)	i	-0.3	-3.3	-7.9	0.1	·	·
Cc1ccc(/C=C2/NC(=O)N(Cc3ccccc3F)C2=O)s1	+	74.8	41.0*	·	68.8*	85.5*	86.4*
C=CCN1C(=O)S/C(=C\c2ccc(N3CCOCC3)cc2C)C1=O	i	22.4	10.5	18.3	66.3*	54.3*	65.9*
COc1cc(/C=C2\C(=O)ON=C2c2ccccc2)cc(Br)c1O	i	2.3	10.5	16.6	42.7*	137.6*	139.1*
Cc1cccc(NC(=O)c2cc(S(=O)(=O)N3CCCC3)cn2C)c1	i	-0.7	2.4	-3.0	-3.2	·	·
Cc1cc2ncc(C(N)=O)cn2n1	·	3.8	-8.3	-5.9	83.2*	7.2	10.6
COCCNC(=O)C1(C)CCCN(Cc2csc(-c3ccc(Cl)cc3)n2)C1 (stereo unspecified)	i	0.4	-1.8	-2.0	·	·	·
O=[N+]([O-])/C(C(Cl)=C(Cl)Cl)=C(/NC1CC1)Sc1ccccc1	i	-0.2	-2.1	0.5	-5.5	·	·
O=C(CCN1C(=O)/C(=C\c2ccccc2)SC1=S)Nc1ccc(C(=O)O)cc1	·	4.6	2.6	0.8	1.6	·	·
COc1cc(-c2nc(-c3ccccc3)c(-c3ccc(F)cc3)[nH]2)cc2c1OCO2	i	-1.3	-5.7	1.5	2.7	·	·
CCc1nc2c(OCC3CCCCC3)cccn2c1N(C)C(=O)c1ccc(C)cc1	i	-0.4	-2.1	13.7	·	·	·
